Experimental data reported in ChEMBL document CHEMBL4373686, “Methyl sulfonamide substituents improve the pharmacokinetic properties of bicyclic 2-pyridone based Chlamydia trachomatis inhibitors” (Medchemcomm, 2019).
In brackets after ≈: the same amount, converted by molar mass. Activity calls are given as the source filed them. No cut-off for these calls is given here.

What was measured:
[1] = Solubility of compound in PBS at 0.2 to 0.5 mg after 48 hrs by LC-MS/MS based shake flask method; type: physicochemical
[2] = Fraction unbound in CD-1 mouse plasma at 10 uM incubated for 4 hrs by LC-MS/MS-based equilibrium dialysis method; type: ADME, cell-free
In short: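 Rapid equilibrium dialysis: 10% CD-1 mouse plasma in isotonic buffer spiked to 10 μM compound, 1% DMSO final, against phosphate buffer pH 7.4; 37 °C, 900 rpm, 4 h. Matrix-matched samples precipitated with methanol, LC-MS/MS; fu corrected for plasma dilution.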

[3] = Intrinsic clearance in mouse liver microsomes at 1 uM incubated for 5 to 60 mins in presence of NADPH by LC-MS/MS analysis; type: ADME, Microsome
In short: (§1)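 Liver microsomes 0.5 mg/ml, compound 1 μM in 100 mM phosphate pH 7.4; started with 1 mM NADPH (final). Sampled 0–60 min, quenched in cold acetonitrile, parent remaining by LC-MS/MS; ln % remaining versus time fitted by linear regression.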

Chlamydia trachomatis [4] = test: (§2) Antibacterial activity against Chlamydia trachomatis 434/Bu serovar L2/ATCC VR-902B in HeLa 229 cells infected with cell lysates from 48 hrs at 1 uM compound treated HeLa 229 cells with Chlamydia trachomatis infection assessed as inhibition of reinfection and measured after 48 hrs post re-infection by DAPI staining based arrayscan automated microscopic method relative to control; type: functional, organism-based
In short: (§3)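 HeLa 229 cells infected with C. trachomatis L2 EBs at MOI 0.3–0.5; compound added in RPMI 1 h post infection; 44–48 h, then water lysis. 10-fold serial dilutions of lysate reinfect fresh HeLa; 44–46 h, methanol fixed, anti-Chlamydia/FITC antibody plus DAPI stain, IFUs counted by automated microscopy; % IFU versus DMSO control; three independent experiments, duplicates.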

[5] = Apparent permeability from apical to basolateral side in human Caco2 cells at 1 uM after 15 to 60 mins by LC-MS/MS analysis; type: ADME, cell-based; conditions: caco-2, 1 µM
In short: (§4)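 Caco-2 monolayers (passage 94–105) used on day 21 on filter supports; 1 μM donor solution applied apical or basolateral, pH 7.4 both chambers, 37 °C, 500 rpm stirring. Receiver sampled at 15, 30, 60 min, donor at 60 min for mass balance; LC-MS/MS with warfarin internal standard.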

Chlamydia trachomatis [6] = test: as §2, with “2.5” for “1”; type: functional, organism-based; in short: as §3
[7] = Cmax in C3H/HeJ mouse at 1.2 mg/kg, iv measured upto 24 hrs; conditions: in vivo
[8] = AUC (0 to infinity) C3H/HeJ mouse at 1.2 mg/kg, iv measured upto 24 hrs; conditions: in vivo
[9] = Intrinsic clearance in human liver microsomes at 1 uM incubated for 5 to 60 mins in presence of NADPH by LC-MS/MS analysis; type: ADME, Microsome; in short: as §1
[10] = Efflux ratio of apparent permeability in human Caco2 cells at 1 uM after 15 to 60 mins by LC-MS/MS analysis; type: ADME, cell-based; conditions: caco-2, 1 µM; in short: as §4
[11] = Half life in C3H/HeJ mouse at 1.2 mg/kg, iv measured upto 24 hrs; conditions: in vivo
[12] = Clearance in C3H/HeJ mouse at 1.2 mg/kg, iv measured upto 24 hrs; conditions: in vivo
[13] = Volume of distribution at steady state in C3H/HeJ mouse at 1.2 mg/kg, iv measured upto 24 hrs; conditions: in vivo
HeLa 229 = test: Cytotoxicity against human HeLa 229 cells assessed as cell viability at 10 uM after 48 hrs resazurin dye based fluorescence method relative to control; conditions: hela 229, 48 h
In short: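 HeLa cells in colorless DMEM with 10% FBS, compound in 0.5% DMSO for 48 h; resazurin added, 3 h at 37 °C, 5% CO2, dark; fluorescence ex 535/em 595 nm; triplicate wells as percent of DMSO control.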

[14] = Cmax in C3H/HeOuJ mouse at 1 mg/kg, iv measured upto 24 hrs; conditions: in vivo
[15] = Tmax in C3H/HeOuJ mouse at 10 mg/kg, po measured upto 24 hrs; conditions: in vivo
[16] = Volume of distribution at steady state in C3H/HeJ mouse at 1 mg/kg, iv measured upto 24 hrs; type: ADME, organism-based; conditions: in vivo
In short: (§5)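 Female C3H mice, three per dose and route; IV as 50 μL tail-vein injection in PBS with 10% cremophor, 5% EtOH, 4% DMSO; PO as 100 μL gavage in lipid-vehicle/water emulsion. Tail-vein blood at 10 min (IV) and 0.5–24 h; acetonitrile mixed, methanol extracted, LC-MS/MS against spiked blank blood standards; non-compartmental analysis, errors as SD.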

[17] = AUC (0 to infinity) in C3H/HeOuJ mouse at 10 mg/kg, po measured upto 24 hrs; conditions: in vivo
[18] = Half life in C3H/HeOuJ mouse at 10 mg/kg, po measured upto 24 hrs; conditions: in vivo
[19] = Half life in C3H/HeJ mouse at 1 mg/kg, iv measured upto 24 hrs; type: ADME, organism-based; conditions: in vivo; in short: as §5
[20] = Toxicity in C3H/HeJ mouse infected with Chlamydia trachomatis serovar D/ATCC VR-885 assessed as vital signs at 10 mg/kg, po BID administered 21 consecutive days; type: organism-based; conditions: in vivo, in the assay text read “7 consecutive days” for “21 consecutive days”
In short: (§6)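 Female C3H/HeJ mice given 2.4 mg medroxyprogesterone acetate s.c. 10 and 3 days before intravaginal infection (5000 CFU). Nine mice dosed by gavage 100 μL of 2.33 mg/mL emulsion, twice daily; vehicle and doxycycline groups. Vaginal swabs on days 2–21 titrated on HeLa cells, immunostained, counted by automated microscopy.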

[21] = Cmax in C3H/HeJ mouse at 10 mg/kg, po measured upto 24 hrs; type: ADME, organism-based; set-up: dose 10 mg/kg, route oral; conditions: in vivo; in short: as §5
Chlamydia trachomatis [22] = test: Antibacterial activity against Chlamydia trachomatis serovar D/ATCC VR-885 infected in C3H/HeJ mouse assessed as reduction in vaginal infection at 10 mg/kg, po BID administered 21 consecutive days by vaginal swab based immunostaining arrayscan automated microscopic method; type: functional, organism-based; conditions: in the assay text read “7 consecutive days” for “21 consecutive days”; in short: as §6
[23] = Clearance in C3H/HeOuJ mouse at 1 mg/kg, iv measured upto 24 hrs; conditions: in vivo
[24] = Oral bioavailability in C3H/HeOuJ mouse at 10 mg/kg measured upto 24 hrs; conditions: in vivo
[25] = AUC (0 to infinity) in C3H/HeOuJ mouse at 1 mg/kg, iv measured upto 24 hrs; conditions: in vivo
[26] = Half life in C3H/HeOuJ mouse at 0.9 mg/kg, iv measured upto 24 hrs; type: ADME, organism-based; conditions: in vivo; in short: as §5
[27] = Clearance in C3H/HeOuJ mouse at 0.9 mg/kg, iv measured upto 24 hrs; type: ADME, organism-based; conditions: in vivo; in short: as §5
[28] = Cmax in C3H/HeOuJ mouse at 0.9 mg/kg, iv measured upto 24 hrs; type: ADME, organism-based; set-up: dose 0.9 mg/kg, route intravenous; conditions: in vivo; in short: as §5
[29] = AUC (0 to infinity) C3H/HeOuJ mouse at 0.9 mg/kg, iv measured upto 24 hrs; type: ADME, organism-based; set-up: dose 0.9 mg/kg, route intravenous, time infinity; conditions: in vivo; in short: as §5
[30] = Volume of distribution at steady state in C3H/HeJ mouse at 0.9 mg/kg, iv measured upto 24 hrs; conditions: in vivo

| SMILES | inhibition (Chlamydia trachomatis [4]) | inhibition (Chlamydia trachomatis [6]) | Activity (HeLa 229) | also measured |
| --- | --- | --- | --- | --- |
| Nc1c(Cc2cccc3ccccc23)c(C2CC2)c2n(c1=O)C(n1cc(-c3ccccc3)nn1)CS2 (racemic) | 90% | 91% |  | solubility thermodynamic at 48 h [1]: 0.31 µM (≈ 0.152 µg/mL); Fu [2]: < 0.1%; CLH [3]: 135 µL/min/mg; Papp [5]: 0.33 ×10⁻⁶ cm/s; Cmax [7]: 40 nM; AUC(0-inf) [8]: 0.1 µM·h; CLH [9]: 187 µL/min/mg; Ratio [10]: 0.6; t1/2 [11]: 3.7 h; CL [12]: 0.51 L/h; Vdss [13]: 27 L/kg |
| CN(C)c1c(Cc2cccc3ccccc23)cc(=O)n2c1SCC2C(=O)Nc1ccccc1 (racemic) | 78% | 94% | 92% |  |
| COc1c(Cc2cccc(C)c2C)cc(=O)n2c1SCC2C(=O)Nc1ccccc1 (racemic) | 22% | 51% | 89% |  |
| COc1c(Cc2cccc3ccccc23)cc(=O)n2c1SCC2n1cc(-c2ccccc2)nn1 (racemic) |  | 81% | 87% |  |
| Cc1cccc(NC(=O)C2CSc3c(NS(C)(=O)=O)c(Cc4cccc5ccccc45)cc(=O)n32)c1 (racemic) |  | -2% | 92% |  |
| COc1c(Cc2cccc(C)c2C)c(N)c(=O)n2c1SCC2C(=O)Nc1ccccc1 (racemic) |  | 25% | 94% |  |
| COC(=O)Nc1c(Cc2cccc3ccccc23)cc(=O)n2c1SCC2C(=O)Nc1ccccc1 (racemic) |  | 12% | 88% |  |
| CC(=O)Nc1c(Cc2cccc3ccccc23)cc(=O)n2c1SCC2C(=O)Nc1ccccc1 (racemic) | 44% | 3% | 90% |  |
| COc1c(Cc2cccc3ccccc23)c(N)c(=O)n2c1SCC2C(=O)Nc1ccccc1 (racemic) |  | 25% | 94% |  |
| CS(=O)(=O)Nc1c(Cc2cccc3ccccc23)cc(=O)n2c1SCC2n1cc(-c2ccccc2)nn1 (racemic) |  | 88% | 91% |  |
| COc1c(Cc2cccc(C)c2C)cc(=O)n2c1SCC2c1nc(-c2ccccc2)no1 (racemic) |  | 1% | 91% |  |
| COc1c(Cc2cccc3ccccc23)cc(=O)n2c1SCC2C(=O)Nc1ccc(C)cc1 (racemic) | 62% | 94% | 89% |  |
| Cc1cc(F)cc(NC(=O)C2CSc3c(NS(C)(=O)=O)c(Cc4cccc5ccccc45)cc(=O)n32)c1 (racemic) | 6% | 6% | 91% |  |
| CS(=O)(=O)Nc1c(Cc2cccc3ccccc23)cc(=O)n2c1SCC2C(=O)Nc1ccccc1 (racemic) | 23% | 89% | 94% | Cmax [14]: 1700 nM; solubility thermodynamic at 48 h [1]: 1.3 µM (≈ 0.657 µg/mL); Tmax [15]: 1 h; Vdss [16]: 0.62 L/kg; AUC [17]: 20.3 µM·h; t1/2 [18]: 2.6 h; t1/2 [19]: 5.3 h; Fu [2]: 0.39%; CLH [3]: 59 µL/min/mg; Papp [5]: 30 ×10⁻⁶ cm/s; Activity [20]: Non-Toxic; Cmax [21]: 3700 nM; Activity (Chlamydia trachomatis [22]): inactive; CL [23]: 0.01 L/h; F [24]: 41%; CLH [9]: 39 µL/min/mg; Ratio [10]: 2; AUC [25]: 4.8 µM·h |
| COc1c(Cc2cccc(C)c2C)cc(=O)n2c1SCC2C(=O)Nc1cc(C)cc(F)c1 (racemic) | 77% | 95% | 90% | solubility thermodynamic at 48 h [1]: 0.32 µM (≈ 0.145 µg/mL); t1/2 [26]: 1.2 h; CL [27]: 0.04 L/h; Fu [2]: 0.1%; CLH [3]: 440 µL/min/mg; Cmax [28]: 410 nM; Papp [5]: 2.1 ×10⁻⁶ cm/s; CLH [9]: 184 µL/min/mg; Ratio [10]: 3.2; AUC(0-inf) [29]: 0.95 µM·h; Vdss [30]: 1.1 L/kg |
| COc1c(Cc2cccc3ccccc23)c(N)c(=O)n2c1SCC2C(=O)Nc1ccc(C)cc1 (racemic) |  | 51% | 91% |  |
| CC(C)Nc1c(Cc2cccc3ccccc23)cc(=O)n2c1SCC2C(=O)Nc1ccccc1 (racemic) | 25% | 79% | 91% |  |
| COc1c(Cc2cccc(C)c2C)cc(=O)n2c1SCC2C(=O)Nc1ccc(C)cc1 (racemic) | 71% | 98% | 88% |  |
| COc1c(Cc2cccc(C)c2C)c(N)c(=O)n2c1SCC2c1nc(-c2ccccc2)no1 (racemic) |  | 17% | 94% |  |
| COc1c(Cc2cccc(C)c2C)c(N)c(=O)n2c1SCC2C(=O)Nc1ccc(C)cc1 (racemic) |  | 56% | 93% |  |
| CS(=O)(=O)Nc1c(Cc2cccc3ccccc23)cc(=O)n2c1SCC2c1nc(-c2ccccc2)n[nH]1 (racemic) |  | 20% | 93% |  |
| COc1c(Cc2cccc(C)c2C)c(N)c(=O)n2c1SCC2C(=O)Nc1cc(C)cc(F)c1 (racemic) |  | 47% | 92% |  |
| O=C(Nc1ccccc1)C1CSc2c(O)c(Cc3cccc4ccccc34)cc(=O)n21 (racemic) |  | 21% | 93% |  |
| COc1c(Cc2cccc3ccccc23)cc(=O)n2c1SCC2C(=O)Nc1ccccc1 (racemic) |  | 24% | 91% |  |
| Nc1c(Cc2cccc3ccccc23)c(C2CC2)c2n(c1=O)C(C(=O)Nc1ccccc1)CS2 (racemic) | 94% | 98% |  |  |
| O=C(Nc1ccccc1)C1CSc2c(C3CC3)c(Cc3cccc4ccccc34)cc(=O)n21 (racemic) | 67% | 87% |  |  |
